Measurements taken from ChEMBL document CHEMBL1132143, “Effect of A-ring modifications on the DNA-binding behavior and cytotoxicity of pyrrolo[2,1-c][1,4]benzodiazepines” (J Med Chem, 1999).

Tests used:
[1] = system: Calf thymus DNA; test: Tested for thermal denaturation against CT-DNA at 0 hours; format: nucleic-acid assay; settings: Bos taurus
Summary of the method: (§1)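 CT-DNA (42% G+C) at 100 μM in DNA phosphate with compound at 20 μM (5:1 ratio). Buffer pH 7.00, 10 mM sodium phosphate, 1 mM EDTA, ≤0.6% v/v MeOH. Incubated at 37.0 °C for the stated time. Melted at 1 °C/min from 45 to 98 °C, read at 260 nm. ΔTm is Tm with ligand minus free DNA Tm, MeOH-corrected; mean ± SD of ≥3 runs.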

[2] = system: Calf thymus DNA; test: Tested for thermal denaturation against CT-DNA at 18 hours; settings: Bos taurus
[3] = system: Calf thymus DNA; test: Tested for thermal denaturation against CT-DNA at 4 hours; format: nucleic-acid assay; settings: Bos taurus; summary of the method: as §1
[4] = system: CH1; test: Tested for cytotoxicity against CH1 human ovarian cells; format: functional, cell-based
Summary of the method: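 CH1 human ovarian monolayer, plated day 0 at 100–200 cells per T25 flask in Dulbecco's medium with 10% fetal calf serum and allowed to attach overnight. Compound added day 1 and left continuously at 37 °C. Colonies fixed day 9 in EtOH, stained with methylene blue and counted. IC50 is 50% inhibition versus solvent controls. Range 10^-4–10^-11 M, 10-fold steps.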

[5] = system: Calf thymus DNA; test: Tested for thermal denaturation against CT-DNA; settings: Bos taurus
[6] = Tested for cytotoxicity against ADJ/PC6 mouse plasmacytoma; format: functional, cell-based
Summary of the method: (§2)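 ADJ/PC6 mouse plasmacytoma grown in suspension. Seeded day 0 at 3–5 × 10^4 cells/mL in Dulbecco's medium with 20% horse serum. Log-phase confirmed day 1, then compound added for 72 h at 37 °C. Cells counted day 4 by Coulter counter. IC50 is the dose giving 50% growth inhibition versus solvent controls. Screened 10^-4–10^-11 M in 10-fold steps, <0.05% v/v DMSO.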

[7] = system: L1210; test: Tested for cytotoxicity against L1210 mouse Leukemia cell; format: functional, cell-based
Summary of the method: (§3)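 L1210 mouse leukemia grown in suspension. Seeded day 0 at 10^4 cells/mL in RPMI 1640 with 10% horse serum. Log phase checked day 1, then compound added for 48 h at 37 °C. Cells counted day 3 by Coulter counter. IC50 is 50% growth inhibition versus solvent-treated controls. Dose range 10^-4–10^-11 M in 10-fold steps, <0.05% v/v DMSO.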

[8] = system: L1210; test: Tested for cytotoxicity against L1210 Leukemia cell; format: functional, cell-based; settings: Mus musculus; summary of the method: as §3
[9] = Tested for cytotoxicity against ADJ/PC6 plasmacytoma; format: functional, cell-based, Mus musculus; summary of the method: as §2

ΔTm [1] | ΔTm [2] | ΔTm [3] | ΔTm [5] | SMILES | IC50 [4] | IC50 [6] | IC50 [7] | IC50 [8] | IC50 [9]
0.3 °C | 0.6 °C | 0.5 °C |  | COC(=O)CCOc1cc2c(cc1OC)C(=O)N1CCC[C@H]1C=N2 | 4400 nM |  |  |  | 
0.2 °C | 0.4 °C | 0.4 °C |  | COc1cc2c(cc1OCc1ccccc1)N=C[C@@H]1CCCN1C2=O | 1000 nM |  |  | 3000 nM | 370 nM
0.1 °C | 0.4 °C | 0.2 °C |  | O=C1c2cc3c(cc2N=C[C@@H]2CCCN12)OCO3 | 260 nM |  |  | 1500 nM | 1900 nM
0.3 °C | 0.6 °C | 0.5 °C |  | COc1cc2c(cc1O)C(=O)N1CCC[C@H]1C=N2 | 200 nM |  |  | 2700 nM | 2700 nM
0.1 °C | 0.5 °C | 0.3 °C |  | O=C1c2cc3c(cc2N=C[C@@H]2CCCN12)OCCO3 | 460 nM |  |  | 2700 nM | 3400 nM
0.3 °C | 0.6 °C | 0.4 °C |  | O=C1c2ccccc2N=C[C@@H]2CCCN12 | 42000 nM |  |  | > 100000 nM | 38000 nM

Continued, molecule first:

SMILES | ΔTm [1] | ΔTm [2] | ΔTm [3] | ΔTm [5] | IC50 [4] | IC50 [6] | IC50 [7] | IC50 [8] | IC50 [9]
CO[C@@H]1Nc2ncccc2C(=O)N2CCC[C@@H]12 | 0.3 °C |  | 0.5 °C | 0.5 °C | 43000 nM | > 50000 nM | 13000 nM |  | 
CO[C@H]1Nc2nccnc2C(=O)N2CCC[C@@H]12 | 0.3 °C |  | 0.6 °C | 0.7 °C | 17000 nM |  |  |  | 
COc1cc2c(cc1OCCCOCc1ccccc1)N=C[C@@H]1CCCN1C2=O | 0.2 °C | 0.6 °C | 0.4 °C |  | 290 nM |  |  | 2400 nM | 2300 nM
COC(=O)c1c2c(nn1C)C(=O)N1CCC[C@H]1C=N2 | 0.2 °C |  | 0.3 °C | 0.5 °C | > 100000 nM | > 50000 nM | 35000 nM |  | 
COc1cc2c(cc1O)N=C[C@@H]1CCCN1C2=O | 0.3 °C |  | 0.5 °C |  | 100 nM |  |  |  | 330 nM
C/C=C1\C[C@H]2C=Nc3cc(O)c(OC)cc3C(=O)N2C1 | 1 °C | 2.6 °C | 2.4 °C |  | 0.13 nM |  |  | 3.7 nM | 1.8 nM
CO[C@H]1Nc2ncccc2C(=O)N2CCC[C@@H]12 | 0.3 °C |  | 0.5 °C | 0.5 °C | 43000 nM | > 50000 nM | 13000 nM |  | 
COc1nc(OC)c2c(n1)C(=O)N1CCC[C@H]1C=N2 | 0.1 °C |  | 0.2 °C | 0.3 °C |  |  | 42000 nM |  | 
COC1Nc2c(ccc(C)c2O)C(=O)N2C=C(/C=C/C(N)=O)C[C@@H]12 (some centres undefined) | 9.4 °C | 13 °C | 11.2 °C |  | 320 nM | 2.8 nM | 22 nM |  | 
COc1cc2c(cc1NC(=O)OCc1ccccc1)N=C[C@@H]1CCCN1C2=O | 0.1 °C |  | 0.2 °C | 0.4 °C | 1800 nM | 3200 nM | 4500 nM |  | 
CCCCOC1CC[C@H]2C=Nc3cc(O)c(OC)cc3C(=O)N12 (some centres undefined) | 0.5 °C | 0.8 °C | 0.6 °C |  | 430 nM |  |  | 2700 nM | 1300 nM
